The values that follow come from PMC4124904 (British journal of haematology, 2010).

Data set [1] can be described thus: Pharmacokinetic analysis of idarubicin in plasma. It is filed as in vivo, human. The conditions noted are these: for Cmax: iv, Maximum idarubicin plasma concentration (cmax), schedule A.
In a further data set the test system is TOP2A mRNA. The experiment in a line: Real-time PCR of TOP2A mRNA expression in PBMCs. It is filed as in vivo, human.
Data set [2] relates to histone-H3 acetylation in PBMCs. The experiment in a line: Histone-H3 acetylation in PBMCs. It is filed as in vivo, human.
For data set [3], the system named is patients with refractory cutaneous T cell lymphoma (CTCL). The conditions noted are these: et al 2007, cited from earlier work.
Data set [4] is described as follows: Pharmacokinetic analysis of vorinostat and two metabolites. The conditions noted are these: for Tmax / Cmax: human, serum. It is filed as in vivo, human. The method in brief:
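Relapsed/refractory leukaemia patients self-dosed oral HDAC inhibitor TID for 14 days (arm A) or 3 days (arm B), 3+3 escalation from 100 mg, with anthracycline 12 mg/m2 IV over 30 min on days 1–3. Blood clotted 20–30 min at 4°C, spun 2,000 × g 15 min at 4°C, serum stored at -70°C. […] Dosing times unrecorded, so only Cmax and Tmax were derived.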

Data set [5] has as its system patients with relapsed or refractory leukaemia. Description: Phase I safety and tolerability: adverse events, DLT, MTD. It is filed as in vivo, human. The conditions noted are these: Schedule B: for 3 days, with idarubicin 12 mg/m^2/d IV for 3 days.

One may read the half-life as the time in which the quantity being followed falls by half. A high value points to slow decline. The Cmax is the highest concentration seen after dosing. Molecule `CC(=O)[C@]1(O)Cc2c(O)c3c(c(O)c2[C@@H](O[C@H]2C[C@H](N)[C@H](O)[C@H](C)O2)C1)C(=O)c1ccccc1C3=O` [idarubicin] had a half-life in data set [1] (human, plasma, intravenous) of around 11 h. Further, the Cmax in data set [1] (human, plasma, mean, idarubicin 30-min intravenous infusion) was 66.1 ng/mL; in data set [1] (human, plasma, range, idarubicin 30-min intravenous infusion) it was 19.5 to 139 ng/mL. Besides, the “Idarubicin peak plasma concentration, mean” value in data set [1] (schedule B, idarubicin 30-min intravenous infusion) is 55.4 ng/mL.
A word on the Tmax: it is the time from dosing to the highest level. As to `O=C(CCCCCCC(=O)Nc1ccccc1)NO` [vorinostat], the “Change of TOP2A mRNA levels relative to pretreatment” value is recorded as “downregulation” with TOP2A mRNA (schedule A, day 1 to day 21, p=0.016, Wilcoxon signed rank test) and “trend towards downregulation” in the data set on TOP2A mRNA (schedule B, by day 3 of therapy, p=0.168, Wilcoxon, returned to baseline later). In addition, in data set [2] (3-day schedule of vorinostat), the “Patients with detectable histone acetylation at day 21” value worked out at 50%. The “Patient samples with increased histone-H3 acetylation” value in data set [2] (15 of 33 available patient samples, both schedules) came to 46%. For the same molecule, the “Patients with increased histone-H3 acetylation” value in data set [2] (schedule A) is listed as 5/11; in data set [2] (schedule B), 10/22. Further, the Response rate in data set [3] (Phase II, 3 different schedules, refractory CTCL, ref Duvic) is listed as 24%. Also, in data set [3] (second Phase II trial, progressive or refractory CTCL, ref Olsen), the Objective response rate is 30%. The Plasma concentrations achieved in data set [4] (TID dosing for 3 days, dose levels of 400 mg and 500 mg) was above 2000 nM. Further, the Tmax in data set [4] (oral) is 1 to 3 h; in data set [4] (po, 100 mg), 2.5 h; in data set [4] (po, 300 mg), 2.5 h; in data set [4] (po, 400 mg), 2.25 h. Further, the Cmax in data set [4] (oral, Median Cmax for vorinostat, non-responders) was 800 nM; in data set [4] (po, 100 mg, Vorinostat Mean Cmax, vorinostat 100 mg TID for 3 days oral, with idarubicin, N=3) it was 688 nM; in data set [4] (po, 100 mg, Vorinostat Median Cmax (Range), vorinostat 100 mg TID for 3 days oral, with idarubicin, N=3) it was 331 nM; in data set [4] (po, 200 mg, Vorinostat Mean Cmax, vorinostat 200 mg TID for 3 days oral, with idarubicin, N=3), 522 nM; in data set [4] (po, 200 mg, Vorinostat Median Cmax (Range), vorinostat 200 mg TID for 3 days oral, with idarubicin, N=3), 443 nM. The “Vorinostat Median Tmax” value in data set [4] (vorinostat 100 mg TID for 3 days oral, with idarubicin, N=3) is reported as 2 h; in data set [4] (vorinostat 200 mg TID for 3 days oral, with idarubicin, N=3) it was 1 h; in data set [4] (vorinostat 500 mg TID for 3 days oral, with idarubicin, N=5), 3 h. Also, the “Maximum tolerated dose (MTD) of vorinostat” value in data set [5] was found to be 400 mg TID.
